Series [1] concerns the target T1, Tyrosinase (Agaricus bisporus) (UniProt O42713).
T1 sequence (whole entry): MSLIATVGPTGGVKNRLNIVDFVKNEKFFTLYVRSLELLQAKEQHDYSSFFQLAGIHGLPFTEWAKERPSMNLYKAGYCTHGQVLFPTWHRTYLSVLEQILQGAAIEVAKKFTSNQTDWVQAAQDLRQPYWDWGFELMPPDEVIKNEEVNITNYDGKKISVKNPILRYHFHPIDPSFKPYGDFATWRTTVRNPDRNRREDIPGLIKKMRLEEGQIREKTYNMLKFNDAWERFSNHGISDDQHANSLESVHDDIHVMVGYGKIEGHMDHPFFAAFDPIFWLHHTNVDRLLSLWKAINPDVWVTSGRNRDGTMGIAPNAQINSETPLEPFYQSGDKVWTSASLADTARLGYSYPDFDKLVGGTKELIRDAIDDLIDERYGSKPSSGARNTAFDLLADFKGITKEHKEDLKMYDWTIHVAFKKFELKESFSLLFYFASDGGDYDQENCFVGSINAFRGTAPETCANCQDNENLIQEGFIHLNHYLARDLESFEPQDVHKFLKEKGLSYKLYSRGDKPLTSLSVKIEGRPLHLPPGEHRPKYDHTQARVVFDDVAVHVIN
As to the kind of experiment: Inhibition of mushroom tyrosinase assessed as 3,4-dihydroxy-L-phenylalanine oxidation at 0.1 mM. The procedure, abridged: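 Mushroom tyrosinase was the enzyme source. Activity was reported as IC50 in mM, with compounds tested up to 3.0 mM, and as percent inhibition at 0.1 mM. Values are means of three separate experiments.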

Series [2] has as its target T2, Tyrosinase (Agaricus bisporus, UniProt O42713).
T2 sequence (O42713 whole entry): T1 sequence (whole entry)
Nature of the series: Inhibition of mushroom tyrosinase assessed as 3,4-dihydroxy-L-phenylalanine oxidation.

Series [3] relates to Mus musculus. Nature of the series: Toxicity in mouse assessed by autopsy at 1200 mg/kg, po administered as single gavage dose after 20 days. It is filed as organism-based. Set-up: dose 1200 mg/kg, route oral. To be noted: in vivo, 480 h. The procedure, abridged:
(§1)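 Acute oral toxicity in mice: one 1200 mg/kg dose given by gavage. Clinical symptoms and mortality were followed for 20 days. Animals were autopsied at the end of the 20-day period, and organs were examined for gross changes.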

In series [4] the test system is Mus musculus. Nature of the series: Toxicity in mouse assessed as mortality at 1200 mg/kg, po administered as single gavage dose after 20 days. Particulars: in vivo, 480 h. Set-up: dose 1200 mg/kg, route oral. It is filed as organism-based. The gist of the method: as §1

The source made the active and inactive calls. No cut-off for these calls is given here.

By inhibition is commonly meant the relative decrease from the control value, in per cent. A word on the IC50: it is the concentration that inhibits the measured activity by half. In the case of `O=Cc1ccc(O)cc1` [4-HYDROXYBENZALDEHYDE], the inhibition in series [1] was 15%. Also, the IC50 in series [2] worked out at 1120 µM.
In the case of `O=Cc1ccc(O[C@@H]2O[C@H](CO)[C@@H](O)[C@@H](O)[C@H]2O)cc1` [HELICIDE], the inhibition in series [1] stood at 10%. Also, the IC50 in series [2] amounted to 2540 µM.
For the molecule `CC(=O)OC[C@H]1O[C@@H](Oc2ccc(C=O)cc2)[C@H](OC(C)=O)[C@@H](OC(C)=O)[C@@H]1OC(C)=O`, the outcome in series [1] was inactive. Moreover, in series [2], the IC50 is above 3000 µM.
As to `CC(=O)O[C@H]1[C@@H](OC(C)=O)[C@H](Oc2ccc(C=O)cc2)O[C@H](CO)[C@H]1OC(C)=O`, in series [1], the outcome was inactive. Also, the IC50 in series [2] was above 3000 µM.
For `O=Cc1ccc(O[C@@H]2OC[C@@H](O)[C@@H](O)[C@H]2O)cc1`, the inhibition in series [1] amounted to 42%. Moreover, the concentration for half-maximal inhibition (IC50) in series [2] amounted to 280 µM.
As for `O=Cc1ccc(O[C@@H]2O[C@H](CO)[C@@H](O)[C@H](O)[C@H]2O)cc1`, in series [1], the inhibition amounted to 30%. In addition, the Activity entry in series [3] and in series [4] was “Non-toxic” throughout. Besides, the IC50 in series [2] was determined as 940 µM.
Regarding `O=Cc1ccc(O[C@@H]2OC[C@@H](OC(=O)c3ccccc3)[C@@H](OC(=O)c3ccccc3)[C@H]2OC(=O)c2ccccc2)cc1`, the result in series [1] was inactive. For the same molecule, the IC50 in series [2] is above 3000 µM.
Regarding `COP(=O)(OC)OC[C@H]1O[C@@H](Oc2ccc(C=O)cc2)[C@H](O)[C@H](O)[C@@H]1O`, in series [1], the inhibition was found to be 24%. In addition, the IC50 in series [2] was determined as 430 µM.
On to `OC[C@H]1O[C@@H](Oc2ccc(O)cc2)[C@H](O)[C@@H](O)[C@@H]1O`, for which the result in series [1] was inactive.
For the molecule `O=Cc1ccc(O[C@@H]2O[C@H](COC(c3ccccc3)(c3ccccc3)c3ccccc3)[C@@H](O)[C@@H](O)[C@H]2O)cc1`, the result in series [1] was inactive. Besides, the 50% inhibitory concentration (IC50) in series [2] is above 3000 µM.
Consider `CC1(C)O[C@@H]2[C@H](O)[C@@H](CO)O[C@@H](Oc3ccc(C=O)cc3)[C@@H]2O1`, for which, in series [1], the inhibition was 13%. Moreover, the IC50 in series [2] was found to be 620 µM.
As to `COc1ccc(/C=C/C(=O)O)cc1`, in series [1], the inhibition is 22%.
As to `O=Cc1ccc(O[C@@H]2O[C@@H]3CO[C@@H](c4ccccc4)O[C@H]3[C@@H](O)[C@H]2O)cc1`, in series [1], the inhibition came out at 77%. Besides, the Activity result in series [3] and in series [4] was “Non-toxic” each time. Further, the IC50 in series [2] was determined as 52 µM.
Regarding `CC(=O)OC[C@H]1O[C@@H](O[C@H]2[C@H](OC(C)=O)[C@@H](OC(C)=O)[C@H](Oc3ccc(C=O)cc3)O[C@@H]2COC(C)=O)[C@H](OC(C)=O)[C@@H](OC(C)=O)[C@H]1OC(C)=O`, in series [1], the inhibition turned out to be 5%. In addition, the IC50 in series [2] was above 3000 µM.

The record behind these values is ChEMBL document CHEMBL1152202, “Synthesis and biological evaluation of helicid analogues as mushroom tyrosinase inhibitors” (Bioorg Med Chem Lett, 2008).
